# Experimental data taken from ChEMBL document CHEMBL4138092, “Antibacterial activity and mechanism of action of the benzazole acrylonitrile-based compounds: In vitro, spectroscopic, and docking studies” (2017).
# Active and inactive are the calls of the source. The calls are words filed in the database; no cut-off is given here.
# Experiments:
# Staphylococcus aureus [1] = test: Antibacterial activity against Staphylococcus aureus ATCC 25923 after 24 to 48 hrs by agar well diffusion method; assay type: functional
# In short: (§1)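 Mueller Hinton agar plates spread with bacteria (10⁶ cells/ml). Wells were filled with 50 µl of compound and incubated at 37 °C for 24–48 h. The inhibition zone diameter (mm) was measured with a transparent scale. Amoxicillin 5.0 mg/ml at 50 µl/well served as the positive control.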
# [2] = tested on: Bifidobacterium longum subsp. infantis; test: Inhibition of beta-lactamase in Bifidobacterium infantis assessed as potentiation of amoxicillin induced antibacterial activity after 24 hrs by agar well diffusion method
# In short: (§2)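 Amoxicillin (1.0 µg/ml) was combined with test compound and diluted to 100, 80, 60, 40, 10 and 5%. The mixtures were serially diluted in sterile water, and 100 µl was added to 900 µl nutrient broth. Tubes were inoculated with 10 µl of 10⁵ cells/ml and held 24 h at 37±1 °C. Growth/no growth was scored visually. Controls were bacteria in broth alone and sterile broth alone.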
# [3] = molecular target: Beta-lactamase (Pseudomonas aeruginosa) (UniProt Q8RL90); test: Inhibition of beta-lactamase in Pseudomonas aeruginosa ATCC 27853 assessed as potentiation of amoxicillin induced antibacterial activity at 5% amoxicillin to compound dilution after 24 hrs by agar well diffusion method; in short: as §2
# [4] = tested on: Bifidobacterium longum subsp. infantis; test: Inhibition of beta-lactamase in Bifidobacterium infantis assessed as potentiation of amoxicillin induced antibacterial activity by measuring amoxicillin MIC after 24 hrs by agar well diffusion method (reference value: 1.5 ug/ml); in short: as §2
# [5] = tested on: Escherichia coli ATCC 25922; test: Inhibition of beta-lactamase in Escherichia coli ATCC 25922 assessed as potentiation of amoxicillin induced antibacterial activity by measuring amoxicillin MIC after 24 hrs by agar well diffusion method (reference value: 1.5 ug/ml); in short: as §2
# [6] = molecular target: Beta-lactamase (Staphylococcus aureus) (UniProt P00807); test: Inhibition of beta-lactamase in Staphylococcus aureus ATCC 25923 assessed as potentiation of amoxicillin induced antibacterial activity by measuring amoxicillin MIC after 24 hrs by agar well diffusion method (reference value: 1.5 ug/ml); in short: as §2
# [7] = tested on: Bifidobacterium longum subsp. infantis; test: Inhibition of beta-lactamase in Bifidobacterium infantis assessed as potentiation of amoxicillin induced antibacterial activity at 5% amoxicillin to compound dilution after 24 hrs by agar well diffusion method; in short: as §2
# [8] = molecular target: Beta-lactamase (Pseudomonas aeruginosa) (UniProt Q79MP6); test: Inhibition of beta-lactamase in Pseudomonas aeruginosa ATCC 27853 assessed as potentiation of amoxicillin induced antibacterial activity by measuring amoxicillin MIC after 24 hrs by agar well diffusion method (reference value: 1 ug/ml); in short: as §2
# [9] = molecular target: Beta-lactamase (Staphylococcus aureus) (UniProt P00807); test: Inhibition of beta-lactamase in Staphylococcus aureus ATCC 25923 assessed as potentiation of amoxicillin induced antibacterial activity after 24 hrs by agar well diffusion method; in short: as §2
# [10] = molecular target: Beta-lactamase (Staphylococcus aureus) (UniProt P00807); test: Inhibition of beta-lactamase in Staphylococcus aureus ATCC 25923 assessed as potentiation of amoxicillin induced antibacterial activity at 10 to 100% amoxicillin to compound dilution after 24 hrs by agar well diffusion method; in short: as §2
# Bacillus spizizenii [11] = test: Antibacterial activity against Bacillus subtilis ATCC 6633 after 24 hrs by agar well diffusion method; assay type: functional; conditions: ATCC 6633, 24 h
# [12] = tested on: Escherichia coli ATCC 25922; test: Inhibition of beta-lactamase in Escherichia coli ATCC 25922 assessed as potentiation of amoxicillin induced antibacterial activity after 24 hrs by agar well diffusion method; in short: as §2
# [13] = molecular target: Beta-lactamase (Pseudomonas aeruginosa) (UniProt Q8RL90); test: Inhibition of beta-lactamase in Pseudomonas aeruginosa ATCC 27853 assessed as potentiation of amoxicillin induced antibacterial activity after 24 hrs by agar well diffusion method; in short: as §2
# [14] = molecular target: Beta-lactamase (Staphylococcus aureus) (UniProt P00807); test: Inhibition of beta-lactamase in Staphylococcus aureus ATCC 25923 assessed as potentiation of amoxicillin induced antibacterial activity at 5% amoxicillin to compound dilution after 24 hrs by agar well diffusion method; in short: as §2
# Pseudomonas aeruginosa [15] = test: Antibacterial activity against Pseudomonas aeruginosa ATCC 27853 after 24 to 48 hrs by agar well diffusion method; assay type: functional; in short: as §1
# Bacillus spizizenii [16] = test: Antibacterial activity against Bacillus subtilis ATCC 6633 after 24 to 48 hrs by agar well diffusion method; assay type: functional; in short: as §1
# Staphylococcus aureus [17] = test: Antibacterial activity against Staphylococcus aureus ATCC 25923 after 24 hrs by agar well diffusion method; assay type: functional; conditions: ATCC 25923, 24 h
# Escherichia coli [18] = test: Induction of morphological changes in Escherichia coli ATCC 25922 assessed as cell rupture at 0.2 ppm after 2 hrs by uranyl acetate staining based transmission electron microscopic analysis; assay type: functional, organism-based
# In short: (§3)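 E. coli was exposed for 2 h, alongside untreated controls processed identically. Pellets were fixed in Karnovsky's fixative (2% paraformaldehyde, 2.5% glutaraldehyde) for 3–4 h at 25 °C, then washed in 0.1 M phosphate pH 7.2. Cells were adsorbed onto formvar-carbon copper grids and stained 5 min in […] aqueous uranyl acetate. Grids were imaged by TEM at 80 kV.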
# Escherichia coli [19] = test: Induction of morphological changes in Escherichia coli ATCC 25922 assessed as cell damage at 0.2 ppm after 2 hrs by uranyl acetate staining based transmission electron microscopic analysis; assay type: functional, organism-based; in short: as §3
# Pseudomonas aeruginosa [20] = test: Antibacterial activity against Pseudomonas aeruginosa ATCC 27853 after 24 hrs by agar well diffusion method; assay type: functional; conditions: ATCC 27853, 24 h
# [21] = tested on: Escherichia coli ATCC 25922; test: Inhibition of beta-lactamase in Escherichia coli ATCC 25922 assessed as potentiation of amoxicillin induced antibacterial activity at 10 to 100% amoxicillin to compound dilution after 24 hrs by agar well diffusion method; in short: as §2
# [22] = molecular target: Beta-lactamase (Pseudomonas aeruginosa) (UniProt Q79MP6); test: Inhibition of beta-lactamase in Pseudomonas aeruginosa ATCC 27853 assessed as potentiation of amoxicillin induced antibacterial activity at 10 to 100% amoxicillin to compound dilution after 24 hrs by agar well diffusion method; in short: as §2
# [23] = molecular target: Beta-lactamase (Escherichia coli) (UniProt Q53TY8); test: Binding affinity to Escherichia coli beta-lactamase in phosphate buffer at pH 7.4 at 6 10^-5M by CD spectral analysis
# In short: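 Successive additions of compound (6 × 10^-5 M) were made to 1.0 mL β-lactamase in phosphate buffer pH 7.4. CD spectra were recorded at 25 °C over 200–700 nm, scan speed 50 nm/min, bandwidth 1 nm.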
# [24] = tested on: Bifidobacterium longum subsp. infantis; test: Inhibition of beta-lactamase in Bifidobacterium infantis assessed as potentiation of amoxicillin induced antibacterial activity at 10 to 100% amoxicillin to compound dilution after 24 hrs by agar well diffusion method; in short: as §2
# Escherichia coli [25] = test: Antibacterial activity against Escherichia coli ATCC 25922 after 24 hrs by agar well diffusion method; assay type: functional; conditions: ATCC 25922, 24 h
# [26] = molecular target: Beta-lactamase (Escherichia coli) (UniProt Q53TY8); test: Binding affinity to Escherichia coli beta-lactamase in phosphate buffer at pH 7.4 at 6 10^-5M after 3 mins by fluorescence titration analysis
# In short: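 Fixed compound concentration in phosphate buffer pH 7.4, titrated with 10 µl additions of 1 × 10^-6 M β-lactamase. Excitation was 280 or 290 nm depending on compound, with emission scanned 300–600 nm and slits 5–10 nm. Readings followed 3 min equilibration per addition in a 1 cm quartz cell, continuing to saturation.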
# [27] = molecular target: Beta-lactamase (Escherichia coli) (UniProt Q53TY8); test: Binding affinity to Escherichia coli beta-lactamase in phosphate buffer at pH 7.4 at 6 10^-5M after 3 mins by UV-vis spectroscopic analysis
# In short: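 Compound at 6 × 10^-5 M in 0.01 M phosphate buffer pH 7.4 was titrated with 10 µl aliquots of 1 × 10^-6 M β-lactamase. Absorbance spectra were recorded at 200–700 nm after 3 min equilibration per addition, continuing until no further change (saturation).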
# Bifidobacterium longum = test: Antibacterial activity against Bifidobacterium infantis after 24 hrs by agar well diffusion method; assay type: functional, Bifidobacterium longum subsp. infantis
# Escherichia coli [28] = test: Induction of morphological changes in Escherichia coli ATCC 25922 assessed as cell crack at 0.2 ppm after 2 hrs by uranyl acetate staining based transmission electron microscopic analysis; assay type: functional, organism-based; in short: as §3
# Escherichia coli [29] = test: Antibacterial activity against Escherichia coli ATCC 25922 after 24 to 48 hrs by agar well diffusion method; assay type: functional; in short: as §1
# [30] = tested on: Escherichia coli ATCC 25922; test: Inhibition of beta-lactamase in Escherichia coli ATCC 25922 assessed as potentiation of amoxicillin induced antibacterial activity at 5% amoxicillin to compound dilution after 24 hrs by agar well diffusion method; in short: as §2
compound,measurement,setting,value
N#C/C(=C\c1cnc(N)nc1N)c1nc2ccccc2s1,inhibition zone (IZ),Staphylococcus aureus [1],32 mm
same,fractional inhibitory concentration index (FICI),[2],0.2
same,inhibition,[3],inactive
same,MIC,[4],0.1 µg/mL
same,MIC,[5],0.1 µg/mL
same,MIC,[6],0.8 µg/mL
same,inhibition,[7],inactive
same,MIC,[8],0.8 µg/mL
same,fractional inhibitory concentration index (FICI),[9],0.2
same,inhibition,[10],Active
same,MIC,Bacillus spizizenii [11],8 µg/mL
same,fractional inhibitory concentration index (FICI),[12],0.2
same,fractional inhibitory concentration index (FICI),[13],0.2
same,inhibition,[14],inactive
same,inhibition zone (IZ),Pseudomonas aeruginosa [15],28 mm
same,inhibition zone (IZ),Bacillus spizizenii [16],40 mm
same,MIC,Staphylococcus aureus [17],8 µg/mL
same,Activity,Escherichia coli [18],Active
same,Activity,Escherichia coli [19],Active
same,MIC,Pseudomonas aeruginosa [20],1 µg/mL
same,inhibition,[21],Active
same,inhibition,[22],Active
same,Activity,[23],Active
same,inhibition,[24],Active
same,MIC,Escherichia coli [25],1 µg/mL
same,Activity,[26],Active
same,Activity,[27],Active
same,MIC,Bifidobacterium longum,1 µg/mL
same,Activity,Escherichia coli [28],Active
same,inhibition zone (IZ),Escherichia coli [29],47 mm
same,inhibition,[30],inactive
